Data as given in ChEMBL document CHEMBL1949548, “A β-tryptase inhibitor with a tropanylamide scaffold to improve in vitro stability and to lower hERG channel binding affinity” (Bioorg Med Chem Lett, 2012).

Assays:
[1] = Inhibition of human tryptase-beta using S-2366 as substrate by chromogenic assay
[2] = Metabolic stability in human liver microsomes after 20 mins; format: ADME, Microsome
How it was run: (§1)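 Liver microsomal fractions prepared by centrifugation. Compound incubated with the fractions for 20 min before the reaction was stopped. Stability expressed as percent of compound metabolized.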

[3] = Metabolic stability in rat liver microsomes after 20 mins; format: ADME, Microsome; how it was run: as §1
[4] = Chemical stability in presence of human semicarbazide-sensitive amine oxidase assessed as compound remaining; format: physicochemical
How it was run: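 Human semicarbazide-sensitive amine oxidase (hSSAO) stability read as percent of compound remaining after 24 h.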

Cytochrome P450 3A4 = Cytochrome P450 3A4 (Homo sapiens, UniProt P08684); assay: Inhibition of human CYP3A4 using midazolam as substrate by LC-MS/MS analysis; format: ADME
Cytochrome P450 3A4, sequence (P08684 whole entry): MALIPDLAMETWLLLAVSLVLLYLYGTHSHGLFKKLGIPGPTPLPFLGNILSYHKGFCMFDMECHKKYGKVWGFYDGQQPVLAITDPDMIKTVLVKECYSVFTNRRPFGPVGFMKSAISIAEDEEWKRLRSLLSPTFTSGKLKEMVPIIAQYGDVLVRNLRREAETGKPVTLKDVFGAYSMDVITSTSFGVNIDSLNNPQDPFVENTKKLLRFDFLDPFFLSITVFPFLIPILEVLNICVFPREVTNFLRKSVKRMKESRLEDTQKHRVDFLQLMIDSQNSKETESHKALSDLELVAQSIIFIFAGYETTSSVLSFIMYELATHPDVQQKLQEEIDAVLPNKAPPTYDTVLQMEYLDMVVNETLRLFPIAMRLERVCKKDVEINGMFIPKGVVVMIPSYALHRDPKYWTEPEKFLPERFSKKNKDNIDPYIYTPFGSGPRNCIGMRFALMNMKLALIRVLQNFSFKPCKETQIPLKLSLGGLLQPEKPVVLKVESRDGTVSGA
How it was run: (§2)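 Direct-acting CYP inhibition was run in human liver microsomes. Activity was read by LC–MS/MS of marker-substrate turnover: midazolam for CYP3A4 and dexotromethorphan for CYP2D6. IC50 values were derived.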

Cytochrome P450 2D6 = Cytochrome P450 2D6 (Homo sapiens, UniProt P10635); assay: Inhibition of human CYP2D6 using dexotromethorphan as substrate by LC-MS/MS analysis; format: ADME; how it was run: as §2
Cytochrome P450 2D6, sequence (P10635 whole entry): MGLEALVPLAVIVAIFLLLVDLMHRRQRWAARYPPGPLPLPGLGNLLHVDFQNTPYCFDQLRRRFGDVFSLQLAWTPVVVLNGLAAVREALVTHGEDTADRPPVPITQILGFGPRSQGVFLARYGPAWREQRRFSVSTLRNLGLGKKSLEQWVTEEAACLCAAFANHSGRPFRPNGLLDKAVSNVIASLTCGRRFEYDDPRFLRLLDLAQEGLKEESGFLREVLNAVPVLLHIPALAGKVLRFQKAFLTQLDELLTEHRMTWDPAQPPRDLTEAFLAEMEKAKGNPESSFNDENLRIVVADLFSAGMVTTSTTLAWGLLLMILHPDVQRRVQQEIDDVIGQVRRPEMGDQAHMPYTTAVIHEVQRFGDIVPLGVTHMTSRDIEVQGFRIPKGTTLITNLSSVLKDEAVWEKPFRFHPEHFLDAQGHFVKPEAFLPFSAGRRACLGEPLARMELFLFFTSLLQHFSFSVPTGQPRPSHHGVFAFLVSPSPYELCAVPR

[5] = target: Voltage-gated inwardly rectifying potassium channel KCNH2 (Homo sapiens, UniProt Q12809); assay: Inhibition of human ERG by whole-cell patch clamp electrophysiology assay
Voltage-gated inwardly rectifying potassium channel KCNH2, sequence (Q12809 whole entry): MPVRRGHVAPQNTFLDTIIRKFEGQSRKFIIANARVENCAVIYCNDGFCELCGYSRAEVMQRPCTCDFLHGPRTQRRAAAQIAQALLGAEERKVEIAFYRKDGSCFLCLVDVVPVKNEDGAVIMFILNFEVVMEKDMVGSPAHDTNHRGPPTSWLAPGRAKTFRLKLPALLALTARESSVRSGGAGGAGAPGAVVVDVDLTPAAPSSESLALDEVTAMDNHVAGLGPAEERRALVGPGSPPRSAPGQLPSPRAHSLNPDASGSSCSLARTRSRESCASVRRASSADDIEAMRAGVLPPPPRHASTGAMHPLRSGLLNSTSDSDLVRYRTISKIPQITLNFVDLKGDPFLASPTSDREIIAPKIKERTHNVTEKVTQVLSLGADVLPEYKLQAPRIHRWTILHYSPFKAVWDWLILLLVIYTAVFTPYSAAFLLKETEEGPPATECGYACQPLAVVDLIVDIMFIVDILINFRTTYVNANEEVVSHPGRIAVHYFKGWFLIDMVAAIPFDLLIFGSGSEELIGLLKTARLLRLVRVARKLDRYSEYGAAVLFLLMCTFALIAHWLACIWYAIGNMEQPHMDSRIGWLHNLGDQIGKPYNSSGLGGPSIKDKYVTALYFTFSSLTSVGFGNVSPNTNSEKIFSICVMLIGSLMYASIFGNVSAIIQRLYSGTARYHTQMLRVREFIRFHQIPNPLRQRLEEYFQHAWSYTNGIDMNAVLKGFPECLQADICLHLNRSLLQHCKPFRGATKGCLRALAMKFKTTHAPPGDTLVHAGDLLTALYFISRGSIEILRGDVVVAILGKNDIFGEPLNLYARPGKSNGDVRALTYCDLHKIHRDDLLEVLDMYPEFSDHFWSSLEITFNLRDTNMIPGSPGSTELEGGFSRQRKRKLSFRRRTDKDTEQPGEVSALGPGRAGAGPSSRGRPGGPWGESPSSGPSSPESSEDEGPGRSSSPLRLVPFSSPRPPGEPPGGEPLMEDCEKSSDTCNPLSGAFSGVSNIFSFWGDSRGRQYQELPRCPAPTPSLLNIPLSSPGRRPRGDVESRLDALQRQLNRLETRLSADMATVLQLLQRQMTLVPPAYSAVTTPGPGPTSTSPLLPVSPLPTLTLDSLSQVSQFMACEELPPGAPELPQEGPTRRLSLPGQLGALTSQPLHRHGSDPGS
How it was run: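 hERG potassium channel expressed in Chinese hamster ovary cells; channel currents recorded by whole-cell patch clamp electrophysiology.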

hERG (KCNH2) [6] = target: T1, hERG (KCNH2) (Homo sapiens, UniProt Q12809); assay: Inhibition of human ERG at 1 uM by whole-cell patch clamp electrophysiology assay
T1 sequence (Q12809 whole entry): as above
How it was run: (§3)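 hERG potassium channel expressed in Chinese hamster ovary cells. Channel currents recorded by whole-cell patch clamp electrophysiology, with percent inhibition of current reported.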

hERG (KCNH2) [7] = target: T1, hERG (KCNH2); assay: Inhibition of human ERG at 10 uM by whole-cell patch clamp electrophysiology assay; how it was run: as §3

Ki [1] [µM]	Structure (SMILES)	metabolized at 20 min [2] [%]	metabolized at 20 min [3] [%]	Stability [4] [%]	IC50 (Cytochrome P450 3A4) [µM]	IC50 (Cytochrome P450 2D6) [µM]	IC50 [5] [µM]	inhibition at 1 µM (hERG (KCNH2) [6]) [%]	inhibition at 10 µM (hERG (KCNH2) [7]) [%]
0.022	CCCOc1sc(C(=O)N2CCC(c3cccc(CN)c3)CC2)c(C)c1Br	26	6	70	4.7	2.5	1		
	CCCOc1sc(C(=O)N2[C@H]3CC[C@H]2CC(c2cc(CN)ccc2F)C3)c(C)c1Br (some centres undefined)	7	0	86	5.3	6.9		14	36
